Source: ChEMBL document CHEMBL2176901, “Pyrrolo[3,4-h]quinolinones a new class of photochemotherapeutic agents” (Bioorg Med Chem, 2011)
The source made the active and inactive calls. The calls are words filed in the database; no cut-off is given here.

Legend:
LoVo [1] = test: Phototoxicity in 2.5 J/cm'2 UV-A irradiated human LoVo cells after 72 hrs by MTT assay; format: functional, cell-based; conditions: light or radiation study
Method in brief: (§1)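 HL-60 and Jurkat (8×10³/well, RPMI-1640) and MCF-7, LoVo, NCTC-2544 (5×10³/well; DMEM or Ham's F12) preincubated 18 h at 37 °C, 5% CO₂. Compound in DMSO diluted in HBSS pH 7.2, 30 min at 37 °C, then UV-A at 2.5 or 3.75 J/cm². Medium replaced, 72 h incubation, MTT read-out. IC50 as mean ± SEM of three experiments.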

LoVo [2] = test: Phototoxicity in 3.75 J/cm'2 UV-A irradiated human LoVo cells after 72 hrs by MTT assay; format: functional, cell-based; conditions: light or radiation study
Method in brief: (§2)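 Seeded at 5 × 10³ cells/well with 10% FBS: MCF-7 and NCTC-2544 in DMEM, LoVo in Ham's F12. Pre-incubated 18 h at 37 °C, 5% CO2. Compound (DMSO stock diluted in HBSS pH 7.2) was applied for 30 min at 37 °C, then UV-A irradiation (mainly 365 nm, 4.0 mW/cm²). Medium was restored for 72 h before MTT. IC50 is the mean ± SEM of three experiences.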

MCF7 [3] = test: Phototoxicity in 2.5 J/cm'2 UV-A irradiated human MCF7 cells after 72 hrs by MTT assay; format: functional, cell-based; conditions: MCF7, light or radiation study; method in brief: as §1
HL-60 [4] = test: Phototoxicity in 2.5 J/cm'2 UV-A irradiated human HL60 cells after 72 hrs by MTT assay; format: functional, cell-based; conditions: HL-60, light or radiation study; method in brief: as §1
Jurkat [5] = test: Phototoxicity in 2.5 J/cm'2 UV-A irradiated human Jurkat cells after 72 hrs by MTT assay; format: functional, cell-based; conditions: light or radiation study; method in brief: as §1
[6] = Photodegradation of the compound in DMSO assessed as formation of photoproducts at 20 uM at 1.3 to 14.3 J/cm'2 UV-A irradiation; format: physicochemical
Method in brief: (§3)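 Compound solutions at 20 μM in DMSO exposed to increasing UV-A doses (HPW 125 lamps, mainly 365 nm, 4.0 mW cm⁻²). Absorption spectra recorded after each dose; isosbestic points noted.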

Jurkat [7] = test: Phototoxicity in 3.75 J/cm'2 UV-A irradiated human Jurkat cells after 72 hrs by MTT assay; format: functional, cell-based; conditions: light or radiation study
Method in brief: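 Jurkat cells (8 × 10³/well) in RPMI-1640 with 10% FBS, held 18 h at 37 °C, 5% CO2. Compound stock in DMSO was diluted in HBSS pH 7.2 and added for 30 min at 37 °C. Cells were UV-A irradiated (lamp mainly 365 nm, 4.0 mW/cm²), then returned to medium for 72 h. MTT readout. IC50 is the mean ± SEM of three experiences.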

[8] = Phototoxicity in 3.75 J/cm'2 UV-A irradiated human NCTC-2544 cells after 72 hrs by MTT assay; format: functional, cell-based; conditions: NCTC-2544, light or radiation study; method in brief: as §2
HL-60 [9] = test: Phototoxicity in 3.75 J/cm'2 UV-A irradiated human HL60 cells after 72 hrs by MTT assay; format: functional, cell-based; conditions: HL-60, light or radiation study; method in brief: as §1
MCF7 [10] = test: Phototoxicity in 3.75 J/cm'2 UV-A irradiated human MCF7 cells after 72 hrs by MTT assay; format: functional, cell-based; conditions: MCF7, light or radiation study; method in brief: as §2
[11] = Phototoxicity in 2.5 J/cm'2 UV-A irradiated human NCTC-2544 cells after 72 hrs by MTT assay; format: functional, cell-based; conditions: NCTC-2544, light or radiation study; method in brief: as §1
Jurkat [12] = test: Induction of apoptosis in UV-A irradiated human Jurkat cells assessed as increase in number of damaged lysosomes after 6 to 24 hrs by acridine orange- based flow cytometry; format: functional, cell-based
Method in brief: (§4)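 Lysosomal stability in Jurkat cells 6, 12 and 24 h after UV-A (2.5 J/cm²) with compound. Cells resuspended in RPMI-1640 with 1 µM acridine orange; flow cytometry, excitation 488 nm, emission in FL3. Mean ± SEM of three experiments.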

Jurkat [13] = test: Cell cycle arrest in UV-A irradiated human Jurkat cells assessed as accumulation at G1 phase at 5 uM after 24 hrs by propidium iodide based flow cytometry (reference value: 64.4 %); format: functional
Method in brief: (§5)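 Exponentially growing Jurkat cells (5×10^5) irradiated with UV-A (365 nm lamp, 2.5 J/cm²) in presence of compound. After 24 h: fixed in ice-cold 70% ethanol, lysed with RNAse A, stained with PI (10 µg/ml), analysed by flow cytometry. Phases calculated on living cells; subG1 is hypodiploid DNA peak.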

Nucleic Acid [14] = test: Binding affinity to salmon testes DNA at 10 uM by fluorescence titration; format: nucleic-acid assay; conditions: Salmonidae
Method in brief: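 Fluorimetric titration of compound (10 μM) with increasing stDNA (0 to 100 μM) in 10 mM phosphate buffer pH 7.2; quenching of compound fluorescence monitored.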

Jurkat [15] = test: Cell cycle arrest in UV-A irradiated human Jurkat cells assessed as accumulation at Sub G1 phase at 5 uM after 24 hrs by propidium iodide based flow cytometry (reference value: 0.1 %); format: functional; method in brief: as §5
Nucleic Acid [16] = test: Binding affinity to salmon testes DNA at drug/DNA ratio of 0.01 by linear dichroism analysis; format: nucleic-acid assay; conditions: Salmonidae
Method in brief: (§6)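 Flow linear dichroism in 10 mM phosphate buffer pH 7.2. Samples oriented in a rotating cylindrical cuvette (0.14 cm path, 800 rpm) at several drug/DNA ratios.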

Jurkat [17] = test: Induction of lipid peroxidation in 2.5 J/cm'2 UV-A irradiated human Jurkat cells assessed as increase in TBARS formation after 24 hrs by thiobarbituric acid assay; format: functional, cell-based
Method in brief: (§7)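 Lipid peroxidation measured as MDA–thiobarbituric acid adducts, with BHT added to samples; calibrated to a 1,1,3,3-tetraethoxypropane standard curve; protein by Peterson method.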

Jurkat [18] = test: Cell cycle arrest in UV-A irradiated human Jurkat cells assessed as accumulation at Sub G1 phase at 10 uM after 24 hrs by propidium iodide based flow cytometry (reference value: 0.1 %); format: functional; method in brief: as §5
Jurkat [19] = test: Cell cycle arrest in UV-A irradiated human Jurkat cells assessed as accumulation at G1 phase at 10 uM after 24 hrs by propidium iodide based flow cytometry (reference value: 64.4 %); format: functional; method in brief: as §5
Jurkat [20] = test: Induction of lipid peroxidation in 3.75 J/cm'2 UV-A irradiated human Jurkat cells assessed as increase in TBARS formation after 24 hrs by thiobarbituric acid assay; format: functional, cell-based; method in brief: as §7
Jurkat [21] = test: Cell cycle arrest in UV-A irradiated human Jurkat cells assessed as accumulation at G2/M phase at 10 uM after 24 hrs by propidium iodide based flow cytometry (reference value: 10.3 %); format: functional; method in brief: as §5
Nucleic Acid [22] = test: Binding affinity to salmon testes DNA at drug/DNA ratio of 0.02 by linear dichroism analysis; format: nucleic-acid assay; conditions: Salmonidae; method in brief: as §6
Jurkat [23] = test: Cell cycle arrest in UV-A irradiated human Jurkat cells assessed as accumulation at G2/M phase at 5 uM after 24 hrs by propidium iodide based flow cytometry (reference value: 10.3 %); format: functional; method in brief: as §5
Jurkat [24] = test: Induction of apoptosis in UV-A irradiated human Jurkat cells assessed as increase in number of damaged lysosomes at 5 to 10 uM by acridine orange-based flow cytometry; format: functional, cell-based; method in brief: as §4
Jurkat [25] = test: Cell cycle arrest in UV-A irradiated human Jurkat cells assessed as accumulation at S phase at 10 uM after 24 hrs by propidium iodide based flow cytometry (reference value: 25.3 %); format: functional; method in brief: as §5
Jurkat [26] = test: Cell cycle arrest in UV-A irradiated human Jurkat cells assessed as accumulation at S phase at 5 uM after 24 hrs by propidium iodide based flow cytometry (reference value: 25.3 %); format: functional; method in brief: as §5
Nucleic Acid [27] = test: Binding affinity to salmon testes DNA at drug/DNA ratio of 0.03 by linear dichroism analysis; format: nucleic-acid assay; conditions: Salmonidae; method in brief: as §6
Jurkat [28] = test: Induction of apoptosis in UV-A irradiated human Jurkat cells assessed as loss of mitochondrial membrane potential after 6 hrs by cytofluorimetric analysis; format: functional, cell-based
Method in brief: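 Jurkat cells 6, 12 and 24 h after UV-A (2.5 J/cm²) with compound, resuspended in HBSS with JC-1 (1 μg/ml). Green (FL1) and orange (FL2) fluorescence collected by flow cytometry, ≥10000 events; cells with monomeric JC-1 counted as collapsed potential. Mean ± SEM of three experiments.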

[29] = Photodegradation of the compound in DMSO assessed as formation of photoproducts at 20 uM at 1.3 to 15.2 J/cm'2 UV-A irradiation; format: physicochemical; method in brief: as §3

## Cc1c2c(cn1Cc1ccccc1)CCc1cc(S(=O)(=O)c3ccccc3)c(=O)[nH]c1-2
LoVo [1]
  IC50: > 20000 nM
LoVo [2]
  IC50: > 20000 nM
MCF7 [3]
  IC50: > 20000 nM
HL-60 [4]
  IC50: 4000 nM
Jurkat [5]
  IC50: 13000 nM
[6]
  Stability: Unstable
Jurkat [7]
  IC50: 3000 nM
[8]
  IC50: 14400 nM
HL-60 [9]
  IC50: 2500 nM
MCF7 [10]
  IC50: 7700 nM
[11]
  IC50: > 20000 nM

## CCOC(=O)c1c2c(c(C)n1Cc1ccccc1)-c1[nH]c(=O)c(S(=O)(=O)c3ccccc3)cc1CC2
LoVo [1]
  IC50: 4000 nM
Jurkat [12]
  Activity: Active
Jurkat [13]
  Activity: 53.8%
Nucleic Acid [14]
  Activity: inactive
LoVo [2]
  IC50: 2300 nM
MCF7 [3]
  IC50: 3300 nM
HL-60 [4]
  IC50: 1200 nM
Jurkat [5]
  IC50: 2900 nM
Jurkat [15]
  Activity: 3.8%
Nucleic Acid [16]
  Activity: inactive
Jurkat [17]
  Activity: Dose-dependent effect
Jurkat [18]
  Activity: 12.5%
Jurkat [19]
  Activity: 44.8%
Jurkat [7]
  IC50: 1900 nM
[8]
  IC50: 2500 nM
Jurkat [20]
  Activity: Dose-dependent effect
HL-60 [9]
  IC50: 800 nM
MCF7 [10]
  IC50: 1400 nM
[11]
  IC50: 4000 nM
Jurkat [21]
  Activity: 0.8%
Nucleic Acid [22]
  Activity: inactive
Jurkat [23]
  Activity: 4.4%
Jurkat [24]
  Activity: Active
Jurkat [25]
  Activity: 54.4%
Jurkat [26]
  Activity: 41.8%
Nucleic Acid [27]
  Activity: inactive
Jurkat [28]
  Activity: Active

## COc1nc2c(cc1S(=O)(=O)c1ccccc1)CCc1cn(C)cc1-2
LoVo [1]
  IC50: 1900 nM
Jurkat [13]
  Activity: 49.6%
Nucleic Acid [14]
  Activity: inactive
LoVo [2]
  IC50: 900 nM
MCF7 [3]
  IC50: 2500 nM
HL-60 [4]
  IC50: 1600 nM
Jurkat [5]
  IC50: 1000 nM
[29]
  Stability: Unstable
Jurkat [15]
  Activity: 4%
Nucleic Acid [16]
  Activity: inactive
Jurkat [17]
  Activity: Dose-dependent effect
Jurkat [18]
  Activity: 15.9%
Jurkat [19]
  Activity: 40.1%
Jurkat [7]
  IC50: 200 nM
[8]
  IC50: 1100 nM
Jurkat [20]
  Activity: Dose-dependent effect
HL-60 [9]
  IC50: 900 nM
MCF7 [10]
  IC50: 2000 nM
[11]
  IC50: 4900 nM
Jurkat [21]
  Activity: 9.5%
Nucleic Acid [22]
  Activity: inactive
Jurkat [23]
  Activity: 5%
Jurkat [25]
  Activity: 50.4%
Jurkat [26]
  Activity: 45.4%
Nucleic Acid [27]
  Activity: inactive
